Data reported in ChEMBL document CHEMBL1143102, “Synthesis, radiofluorination, and in vitro evaluation of pyrazolo[1,5-a]pyridine-based dopamine D4 receptor ligands: discovery of an inverse agonist radioligand for PET” (J Med Chem, 2008).

target: T1, D(2) dopamine receptor (Homo sapiens, UniProt P14416); experiment: Displacement of [3H]spiperone from cloned human dopamine D2L receptor expressed in CHO cells; type: cell-based; conditions: not given
T1 sequence (P14416 whole entry): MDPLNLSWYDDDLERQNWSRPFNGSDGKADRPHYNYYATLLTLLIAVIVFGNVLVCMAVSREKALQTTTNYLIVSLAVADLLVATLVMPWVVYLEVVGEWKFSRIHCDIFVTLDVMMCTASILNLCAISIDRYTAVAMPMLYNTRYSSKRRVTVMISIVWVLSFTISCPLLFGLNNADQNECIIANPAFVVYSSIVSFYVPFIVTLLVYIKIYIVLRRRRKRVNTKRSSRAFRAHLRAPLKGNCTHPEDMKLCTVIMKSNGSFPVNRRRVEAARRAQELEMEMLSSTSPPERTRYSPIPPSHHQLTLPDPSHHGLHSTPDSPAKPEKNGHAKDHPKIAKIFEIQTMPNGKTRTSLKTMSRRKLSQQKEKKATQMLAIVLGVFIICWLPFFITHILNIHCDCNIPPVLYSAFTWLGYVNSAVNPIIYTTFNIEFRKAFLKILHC

Compound	Ki
Brc1cccc(N2CCN(Cc3cc4ccccn4n3)CC2)n1	880 nM

target: T1, D(2) dopamine receptor; experiment: Displacement of [3H]spiperone from cloned human dopamine D2S receptor expressed in CHO cells; type: cell-based; conditions: not given

Compound	Ki
Brc1cccc(N2CCN(Cc3cc4ccccn4n3)CC2)n1	550 nM

target: D(3) dopamine receptor (Homo sapiens, UniProt P35462); experiment: Displacement of [3H]spiperone from cloned human dopamine D3 receptor expressed in CHO cells; type: cell-based; conditions: not given
Sequence (P35462 whole entry): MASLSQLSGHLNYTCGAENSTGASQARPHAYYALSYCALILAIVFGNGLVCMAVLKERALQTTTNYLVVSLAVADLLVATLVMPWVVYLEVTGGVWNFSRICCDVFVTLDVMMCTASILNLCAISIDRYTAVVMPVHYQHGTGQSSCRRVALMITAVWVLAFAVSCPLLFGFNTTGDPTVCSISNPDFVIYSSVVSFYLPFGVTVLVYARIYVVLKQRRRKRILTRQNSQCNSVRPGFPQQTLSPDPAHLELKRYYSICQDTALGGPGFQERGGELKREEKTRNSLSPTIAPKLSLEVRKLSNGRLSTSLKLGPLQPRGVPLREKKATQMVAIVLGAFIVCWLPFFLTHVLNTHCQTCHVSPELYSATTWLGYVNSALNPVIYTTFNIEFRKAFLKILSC

Compound	Ki
Brc1cccc(N2CCN(Cc3cc4ccccn4n3)CC2)n1	930 nM

system: not listed separately; experiment: Displacement of [3H]spiperone from cloned human dopamine D4.4 receptor expressed in CHO cells; type: cell-based; conditions: not given

Compound	Ki
Clc1ccc(N2CCN(Cc3cnn4ccccc34)CC2)cc1 [FAUC 113]	5.8 nM
Clc1ccc(N2CCN(Cc3cc4ccccn4n3)CC2)cc1	2.2 nM
Brc1cccc(N2CCN(Cc3cc4ccccn4n3)CC2)n1	7.9 nM

target: D(1A) dopamine receptor (Sus scrofa, UniProt P50130); experiment: Displacement of [3H][…] from dopamine D1 receptor in pig striatal membrane; type: cell membranes, Striatum; conditions: not given
Sequence (P50130 whole entry): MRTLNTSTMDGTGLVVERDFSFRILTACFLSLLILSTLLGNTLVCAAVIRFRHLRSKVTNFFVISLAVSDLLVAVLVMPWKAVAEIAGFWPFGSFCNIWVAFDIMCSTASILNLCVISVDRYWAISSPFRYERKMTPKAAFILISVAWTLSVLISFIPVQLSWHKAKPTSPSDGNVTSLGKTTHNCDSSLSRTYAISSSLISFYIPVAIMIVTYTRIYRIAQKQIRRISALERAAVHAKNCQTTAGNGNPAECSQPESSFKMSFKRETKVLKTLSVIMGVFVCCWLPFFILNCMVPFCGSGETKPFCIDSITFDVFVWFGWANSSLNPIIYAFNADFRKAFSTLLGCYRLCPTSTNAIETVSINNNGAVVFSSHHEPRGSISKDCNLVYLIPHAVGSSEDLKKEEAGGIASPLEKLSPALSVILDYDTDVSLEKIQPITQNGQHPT

Compound	Ki
Brc1cccc(N2CCN(Cc3cc4ccccn4n3)CC2)n1	18000 nM

target: not listed separately; experiment: Displacement of [3H]8-OH-DPAT from 5HT1A receptor in pig cortical membranes; type: cell membranes, Sus scrofa; conditions: not given
Method in brief: (§1)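 Competition binding on porcine cortical membranes. Radioligands, each at 0.5 nM final: [3H]8-OH-DPAT for 5-HT1A, [3H]ketanserin for 5-HT2, [3H]prazosin for α1.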

Compound	Ki
Clc1ccc(N2CCN(Cc3cnn4ccccc34)CC2)cc1 [FAUC 113]	1400 nM
Clc1ccc(N2CCN(Cc3cc4ccccn4n3)CC2)cc1	1700 nM
Brc1cccc(N2CCN(Cc3cc4ccccn4n3)CC2)n1	360 nM

target: 5-hydroxytryptamine receptor 2A (Sus scrofa, UniProt P50129); experiment: Displacement of [3H]ketanserin from 5HT2 receptor in pig cortical membranes; type: cell membranes; conditions: not given; method in brief: as §1
Sequence (P50129 whole entry): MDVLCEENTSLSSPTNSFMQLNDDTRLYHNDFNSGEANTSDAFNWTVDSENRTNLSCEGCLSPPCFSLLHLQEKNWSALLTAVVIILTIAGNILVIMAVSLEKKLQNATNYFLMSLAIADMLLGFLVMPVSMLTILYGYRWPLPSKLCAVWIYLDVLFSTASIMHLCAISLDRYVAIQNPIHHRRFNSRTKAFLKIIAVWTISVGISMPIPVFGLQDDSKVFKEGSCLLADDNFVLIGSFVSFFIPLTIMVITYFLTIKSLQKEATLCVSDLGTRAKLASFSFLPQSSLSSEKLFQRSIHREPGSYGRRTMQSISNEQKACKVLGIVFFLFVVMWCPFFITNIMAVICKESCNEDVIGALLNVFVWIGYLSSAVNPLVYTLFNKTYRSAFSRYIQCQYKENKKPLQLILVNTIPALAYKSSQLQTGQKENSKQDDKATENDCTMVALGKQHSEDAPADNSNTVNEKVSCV

Compound	Ki
Brc1cccc(N2CCN(Cc3cc4ccccn4n3)CC2)n1	4400 nM

target: not listed separately; experiment: Displacement of [3H]prazosin from adrenergic alpha1 receptor in pig cortical membranes; type: cell membranes, Sus scrofa; conditions: not given; method in brief: as §1

Compound	Ki
Clc1ccc(N2CCN(Cc3cnn4ccccc34)CC2)cc1 [FAUC 113]	240 nM
Clc1ccc(N2CCN(Cc3cc4ccccn4n3)CC2)cc1	270 nM
Brc1cccc(N2CCN(Cc3cc4ccccn4n3)CC2)n1	240 nM

organism: Homo sapiens; experiment: Selectivity for human dopamine D4.4 receptor over human dopamine D2L receptor; conditions: not given

Compound	Ratio Ki
Clc1ccc(N2CCN(Cc3cc4ccccn4n3)CC2)cc1	1550

organism: Homo sapiens; experiment: Selectivity for human dopamine D4.4 receptor over human dopamine D2S receptor; conditions: not given

Compound	Ratio Ki
Clc1ccc(N2CCN(Cc3cc4ccccn4n3)CC2)cc1	2860

organism: Homo sapiens; experiment: Selectivity for human dopamine D4.4 receptor over human dopamine D3 receptor; conditions: not given

Compound	Ratio Ki
Clc1ccc(N2CCN(Cc3cc4ccccn4n3)CC2)cc1	2410

system: not listed separately; experiment: Agonist activity at rat dopamine D4.2 receptor expressed in CHO10001A cells assessed as incorporation of [3H]thymidine relative to quinpirole; type: functional; conditions: not given

Compound	Efficacy
Clc1ccc(N2CCN(Cc3cnn4ccccc34)CC2)cc1 [FAUC 113]	26%
Clc1ccc(N2CCN(Cc3cc4ccccn4n3)CC2)cc1	<3%

system: not listed separately; experiment: Agonist activity at rat dopamine D4.2 receptor expressed in CHO10001A cells assessed as incorporation of [3H]thymidine; type: functional, cell-based; conditions: not given

Compound	EC50
CCCN1CCC[C@@H]2Cc3n[nH]cc3C[C@H]21 [QUINPIROLE]	7.1 nM

system: not listed separately; experiment: Stability in human serum at 37 degC after 90 mins; type: ADME, cell-free; conditions: read-out: Stability
Method in brief: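 PBS-formulated 18F-labeled compound (20 µL, 250 MBq/mL) is added to 200 µL human serum and incubated at 37 °C for up to 90 min. The percentage of intact radioligand is reported.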

Compound	remaining at 1.5 h
[18F]c1cccc(N2CCN(Cc3cnn4ccccc34)CC2)n1	> 98%
[18F]CCOc1ccc(N2CCN(Cc3cc4ccccn4n3)CC2)cc1	> 99%
[18F]CCOc1ccc(N2CCN(Cc3cnn4ccccc34)CC2)cc1	> 96%
[18F]c1cccc(N2CCN(Cc3cc4ccccn4n3)CC2)n1	> 99%

system: not listed separately; experiment: Lipophilicity, log D at pH 7.4; type: physicochemical; conditions: buffer
Method in brief: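 Shake-flask partition of about 25 kBq 18F-labeled compound between 1-octanol and PBS pH 7.4, mixed 3 min at room temperature and centrifuged. Triplicate 100 µL samples of each phase are gamma-counted. log D7.4 = log(cpm octanol/cpm buffer), from 2–3 independent experiments in triplicate, mean ± SD.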

Compound	logD
[18F]c1cccc(N2CCN(Cc3cnn4ccccc34)CC2)n1	1.98
[18F]CCOc1ccccc1N1CCN(Cc2cnn3ccccc23)CC1	2.15
[18F]CCOc1ccc(N2CCN(Cc3cc4ccccn4n3)CC2)cc1	1.99
[18F]CCOc1ccc(N2CCN(Cc3cnn4ccccc34)CC2)cc1	2.12
[18F]c1cccc(N2CCN(Cc3cc4ccccn4n3)CC2)n1	1.78

target: T2, D(4) dopamine receptor (Rattus norvegicus) (UniProt P30729); experiment: Displacement of 2-[4-(2-(2-[18F]fluoroethoxy)phenyl)piperazin-1-ylmethyl]pyrazolo[1,5-alpha]pyridine from dopamine D4 receptor in Sprague-Dawley rat brain; conditions: not given
T2 sequence (whole entry): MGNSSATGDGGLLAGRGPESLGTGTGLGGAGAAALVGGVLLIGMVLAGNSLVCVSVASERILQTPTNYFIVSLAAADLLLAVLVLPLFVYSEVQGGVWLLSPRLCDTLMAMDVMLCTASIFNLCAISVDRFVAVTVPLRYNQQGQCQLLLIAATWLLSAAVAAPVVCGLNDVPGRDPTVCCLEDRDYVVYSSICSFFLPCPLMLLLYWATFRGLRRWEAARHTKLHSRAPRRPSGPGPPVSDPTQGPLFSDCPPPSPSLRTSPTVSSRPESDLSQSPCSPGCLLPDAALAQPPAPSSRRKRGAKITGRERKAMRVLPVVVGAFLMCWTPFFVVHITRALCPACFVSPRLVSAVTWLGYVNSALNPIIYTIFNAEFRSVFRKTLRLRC
Method in brief: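 In vitro autoradiography on 20 µm coronal brain cryosections from female Sprague–Dawley rats. Sections are preincubated 2 × 5 min, then incubated 60 min at room temperature with 110 kBq/mL [18F] radioligand, ± competitor (1 µM). Buffer: Tris-HCl, NaCl, EDTA, MgCl2 pH 7.4, with 0.5 µM DTG and 0.1 µM pindolol. Sections are washed cold, imaged by real-time autoradiography, and ROI intensities (cpm/mm2) are defined by HE counterstaining.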

Compound	Activity
CCc1cc(Cl)c(OC)c(C(=O)NC[C@@H]2CCCN2CC)c1O	65%
Clc1ccc(N2CCN(Cc3cc4ccccn4n3)CC2)cc1	78%
